Variants at the floor of the assay were thinned out.
B1: tRNA (parent)
chain: GUUCCGUUGGCGUAAUGGUAACGCGUCUCCCUCCUAAGGAGAAGACUGCGGGUUCGAGUCCCGUACGGAACG

Variants of: B1
Experiment: yeast fitness relative to wild type (ratio to wild type); higher = fitter; tRNA-Arg(CCU), competitive growth, 37 C, YPD
In short: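 Changes in genotype frequencies gave Darwinian fitness relative to wild type. Frequencies were read by 100-nucleotide paired-end sequencing of gene amplicons before and after pooled Saccharomyces cerevisiae strains, carrying tRNA-Arg(CCU) gene variants at the native locus, were competed in YPD at 37°C for 24 hours in six replicates. A genotype was kept only with ≥ 100 starting reads, and estimates < 0.5 were set to 0.5.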

First: C11A A20U C22U
Second: G10C U13A A14G A20G C22A C24G G52C
The yeast fitness of the first is higher: 0.552 for the first, ≤ 0.5 for the second.

Going from G10C C27G C30G G58A to C11A C27G C33U G56A C61G, the yeast fitness falls from 0.557 to ≤ 0.5.

Compared with C11A A15U A21U A36C A37U, G10C G41A C62U is lower in yeast fitness: 0.56 for the first, ≤ 0.5 for the second.

G10C C22A C24G U53A G67A and C11A C22G G67A G68C cannot be ordered by yeast fitness: ≤ 0.5 for the first, ≤ 0.5 for the second.

Compared with C11A C22U U35C, G10C C29A C33A C62U is higher in yeast fitness: ≤ 0.5 for the first, 0.6 for the second.

Going from G10C U26A C27U A42G A70G to C11A A45G, the yeast fitness rises from ≤ 0.5 to 0.603.

G10C G12C C46G C55U and G10C G58A C66G cannot be ordered by yeast fitness: ≤ 0.5 for the first, ≤ 0.5 for the second.

Going from G10C C30G C46U to C11A C27U C33U U35C, the yeast fitness rises from ≤ 0.5 to 0.634.

G10C C24A C61U and G10C U16G A43C G51C cannot be ordered by yeast fitness: ≤ 0.5 for the first, ≤ 0.5 for the second.

G10U U26C G39A A65C and C11A A36C A42G U47C G67A cannot be ordered by yeast fitness: ≤ 0.5 for the first, ≤ 0.5 for the second.

C11A C46G A65G and G10C C29U C31U G63U cannot be ordered by yeast fitness: ≤ 0.5 for the first, ≤ 0.5 for the second.

Compared with G10C C22A C24G U53A C62U, G10C C62U is higher in yeast fitness: ≤ 0.5 for the first, 0.646 for the second.

C11A C30U A45C and C11A C31G A42U G67A cannot be ordered by yeast fitness: ≤ 0.5 for the first, ≤ 0.5 for the second.

G10C G17A A20U and C11A C27U C31U C34G A40G G63C cannot be ordered by yeast fitness: ≤ 0.5 for the first, ≤ 0.5 for the second.

Compared with G10C C30U G38A, G10C U47A G48A is higher in yeast fitness: 0.531 for the first, 0.568 for the second.

Compared with G10C G39A, C11A C31A U32C G44C A65G is lower in yeast fitness: 0.563 for the first, ≤ 0.5 for the second.

Compared with C11A A15C C24A C27A G41C, C11A C33U A43U is lower in yeast fitness: 0.583 for the first, 0.532 for the second.

Compared with C11A C31A G38U G44C A65G, C11A C31G C62G is higher in yeast fitness: ≤ 0.5 for the first, 0.506 for the second.

C11A A15C C24G U59A and G10C C27U C30U U53A A69C cannot be ordered by yeast fitness: ≤ 0.5 for the first, ≤ 0.5 for the second.

C11A C29U C46U G67C A69U and G10C C24U C34G A65C cannot be ordered by yeast fitness: ≤ 0.5 for the first, ≤ 0.5 for the second.

First: C11A A36G A43U
Second: C11A C29U A57C
The yeast fitness of the first is lower: ≤ 0.5 for the first, 0.732 for the second.

Going from G10C C24G C46U A69U to C11A C30U C33G U64C, the yeast fitness falls from 0.569 to ≤ 0.5.

G10C C24U G68U and C11A C33U C49U C60G cannot be ordered by yeast fitness: ≤ 0.5 for the first, ≤ 0.5 for the second.

G10C G18A C30G G44A G48A G58A and G10C C27A A42U C46G cannot be ordered by yeast fitness: ≤ 0.5 for the first, ≤ 0.5 for the second.

First: C11A A15C U26A C29U C33A G38C C55A C60U
Second: C11A C27G C61G
The yeast fitness of the first is lower: ≤ 0.5 for the first, 0.52 for the second.

G10C C34G G63A A69U A70C and C11A A21U C66U cannot be ordered by yeast fitness: ≤ 0.5 for the first, ≤ 0.5 for the second.

G10C G51C A65C C66U and G10C U16G C31A U32G C66A cannot be ordered by yeast fitness: ≤ 0.5 for the first, ≤ 0.5 for the second.

Compared with C11A A57G, C11A C29U A43C A65U is lower in yeast fitness: 0.655 for the first, ≤ 0.5 for the second.

Compared with C11A C24G C49U, C11A A14U C27U is lower in yeast fitness: 0.588 for the first, ≤ 0.5 for the second.

Compared with G10U A42U, G10C C27U A40U A45U G48A is lower in yeast fitness: 0.775 for the first, ≤ 0.5 for the second.

Going from G10U G48A A70U to G10C U19A A37C G50U, the yeast fitness falls from 0.649 to 0.526.

Compared with C11A C22G C29G C62U, G10C C55G A69C is lower in yeast fitness: 0.57 for the first, ≤ 0.5 for the second.

Going from G10C U19A C31G A42G to C11A A37C C49G C55G, the yeast fitness falls from 0.627 to ≤ 0.5.

C11A C27U C31U C34G A40G and G10C U13A C31A C62U cannot be ordered by yeast fitness: ≤ 0.5 for the first, ≤ 0.5 for the second.

C11A A14G A15G C22A G23A C33A G38C A70U and G10C G12A U54A G68A cannot be ordered by yeast fitness: ≤ 0.5 for the first, ≤ 0.5 for the second.

C11A A15U A20C and G10C U26A U59C C66U cannot be ordered by yeast fitness: ≤ 0.5 for the first, ≤ 0.5 for the second.

G10C C30U C66A and G10C U16C C22A C33A cannot be ordered by yeast fitness: ≤ 0.5 for the first, ≤ 0.5 for the second.

Compared with G10C C33G A36C C46A A65U, C11A C30U C49A A69U is lower in yeast fitness: 0.53 for the first, ≤ 0.5 for the second.

First: C11A A21C C30U C66U
Second: G10C C33A A40U U54A
The yeast fitness of the first is higher: 0.539 for the first, ≤ 0.5 for the second.

Compared with C11A C22G, C11A A15G C49U is lower in yeast fitness: 0.623 for the first, 0.55 for the second.

Going from G10C C31G A70U to C11A A21C C31A C55U G68C, the yeast fitness falls from 0.569 to ≤ 0.5.

Compared with C11A C30U A42C, C11A A21C C55U C62U G67C is higher in yeast fitness: ≤ 0.5 for the first, 0.529 for the second.

Compared with C11A C27U G44C, C11A C27G C61G G68A is lower in yeast fitness: 0.572 for the first, ≤ 0.5 for the second.

First: G10C G23C A45U U59G
Second: C11A C27G U35A A43U U54C A65G
The yeast fitness of the first is lower: 0.528 for the first, 0.659 for the second.

C11A C33A A40G A43G and G10C U19A C66U cannot be ordered by yeast fitness: ≤ 0.5 for the first, ≤ 0.5 for the second.

G10C C29U C34U G38A G44C and C11A A37U C62A C66U cannot be ordered by yeast fitness: ≤ 0.5 for the first, ≤ 0.5 for the second.

Compared with C11A C27G C30G G44C, C11A A21U C34A is lower in yeast fitness: 0.538 for the first, ≤ 0.5 for the second.

Compared with G10C C33G C62A G67C, G10C C33A is higher in yeast fitness: ≤ 0.5 for the first, 0.506 for the second.

Compared with G10C C33G, G10C C46U C62U is lower in yeast fitness: 0.558 for the first, ≤ 0.5 for the second.

G10C G12A A36G C46A U47A and G10C G58C G67A cannot be ordered by yeast fitness: ≤ 0.5 for the first, ≤ 0.5 for the second.

Compared with G10C U35G A43C U47C C55U A69C, G10C C22G C29A C46U A65C is lower in yeast fitness: 0.574 for the first, 0.538 for the second.

Compared with G10C C34A U53A U54G, C11A A42C is higher in yeast fitness: ≤ 0.5 for the first, 0.606 for the second.

Compared with C11A A21G C33G A36U G44A U59C, G10C C22U is higher in yeast fitness: ≤ 0.5 for the first, 0.803 for the second.

First: C11A C34G U35G G39A
Second: G10C U26C A45G A65C
The yeast fitness of the first is lower: ≤ 0.5 for the first, 0.635 for the second.

First: G10C U26A A70U
Second: C11A A20G C22G C49G G68C A69C
The yeast fitness of the first is higher: 0.622 for the first, ≤ 0.5 for the second.

First: C11A C34G G50A
Second: G10C G25A
The yeast fitness of the first is lower: 0.681 for the first, 0.691 for the second.

First: G10C U32C A42C A65C C66G
Second: G10C G50A
The yeast fitness of the first is lower: 0.614 for the first, 0.76 for the second.

First: C11A A36G C49G A70G
Second: C11A C31G A42U C62U U64A
The yeast fitness of the first is higher: 0.584 for the first, ≤ 0.5 for the second.

G10C G23C A65C and C11A C27A A70G cannot be ordered by yeast fitness: ≤ 0.5 for the first, ≤ 0.5 for the second.

Compared with C11A A42C C62A, G10C C22G C33A is higher in yeast fitness: ≤ 0.5 for the first, 0.581 for the second.

Going from G10C C24U C34U A36U C46A to C11A A43G C46G A65U, the yeast fitness falls from 0.505 to ≤ 0.5.

G10C G12A C22A C24G U53A and G10C U32C C33A cannot be ordered by yeast fitness: ≤ 0.5 for the first, ≤ 0.5 for the second.

Compared with G10C U13A C31A, G10C U54C G56A is lower in yeast fitness: 0.594 for the first, ≤ 0.5 for the second.

Going from G10U U13A to C11A C29U C34G A36G, the yeast fitness falls from 0.675 to 0.607.

Compared with G10C C22A C60G C61U G63A, C11A A70U is higher in yeast fitness: ≤ 0.5 for the first, 0.581 for the second.

G10C C55U and G10C G18C A45C cannot be ordered by yeast fitness: ≤ 0.5 for the first, ≤ 0.5 for the second.

C11A C27U C33U U35C A57U and C11A C24U C60A cannot be ordered by yeast fitness: ≤ 0.5 for the first, ≤ 0.5 for the second.

Going from C11A C24G U47G G68C to C11A A40C, the yeast fitness rises from ≤ 0.5 to 0.708.

G10C C22A C24G G68C and G10C C55U U59A cannot be ordered by yeast fitness: ≤ 0.5 for the first, ≤ 0.5 for the second.

C11A C27G C62U G68A and G10C C31A G56A A65G C66A G68C cannot be ordered by yeast fitness: ≤ 0.5 for the first, ≤ 0.5 for the second.

Going from G10U C31U to C11A A42C G51A A69C, the yeast fitness falls from 0.78 to ≤ 0.5.

First: C11A C46U A70G
Second: C11A C31G
The yeast fitness of the first is lower: 0.56 for the first, 0.592 for the second.

Going from G10C G52A to C11A A69U, the yeast fitness rises from 0.666 to 0.734.

First: C11A C27A C55U
Second: C11A A43G A69U
The yeast fitness of the first is lower: ≤ 0.5 for the first, 0.582 for the second.

Going from G10C C49G U53G to G10C G44U, the yeast fitness rises from 0.551 to 0.587.

First: C11A A43G G50C G56C A65G
Second: C11A A36G A43C G48A
The yeast fitness of the first is lower: ≤ 0.5 for the first, 0.558 for the second.

First: G10C G25C U26C
Second: G10C G23C A42G G50A A57C G67A
The yeast fitness of the first is higher: 0.526 for the first, ≤ 0.5 for the second.

G10C G12A C33A U35G U47A C55A C61U and C11A A15G C22G C61U cannot be ordered by yeast fitness: ≤ 0.5 for the first, ≤ 0.5 for the second.

Going from G10C C24U C29A A45U C46G U47A G50A to C11A C27U C30A A43C C60U, the yeast fitness falls from 0.702 to ≤ 0.5.

Compared with C11A C30G C31U U32C G52A U59C, G10C G25C C55A is higher in yeast fitness: ≤ 0.5 for the first, 0.545 for the second.

C11A A14G C24U G41C A42G C55G and G10C U47G C55U A70G cannot be ordered by yeast fitness: ≤ 0.5 for the first, ≤ 0.5 for the second.

G10C G51C A65U and C11A C34A U47A C61G cannot be ordered by yeast fitness: ≤ 0.5 for the first, ≤ 0.5 for the second.

First: C11A A20G C46U G50C C60A
Second: G10C C31G
The yeast fitness of the first is lower: ≤ 0.5 for the first, 0.631 for the second.

For G10C C24A G44C, the yeast fitness was ≤ 0.5.
